We go through seven compounds from paper PMC9978883 (Molecular Cancer Therapeutics, 2023).

The test system of one series is VCaP. As to the kind of experiment: Cell proliferation. The note with it: for IC50: Homo sapiens, VCaP, 72 h, read-out: Growth inhibitory IC50, VCaP. The format is cell-based, human.
A further series relates to PC3. Nature of the series: Cell proliferation. It is filed as cell-based. The note with it: Homo sapiens, PC-3, 72 h, read-out: Growth inhibitory IC50, PC3.
The next series concerns LNCaP. As to the kind of experiment: Cell proliferation. It is filed as cell-based. The note with it: Homo sapiens, 72 h, read-out: Growth inhibitory IC50, LNCaP.
The subject of the next series is DU145. Nature of the series: Cell proliferation. It is filed as cell-based. Conditions: Homo sapiens, DU-145, 72 h, read-out: Growth inhibitory IC50, DU145.
A further series deals with WPMY. As to the kind of experiment: Cell proliferation. The note with it: Homo sapiens, 72 h, read-out: Growth inhibitory IC50, WPMY. It is filed as cell-based.
A further series has as its target T1, ERG (Homo sapiens, UniProt P11308).
T1 sequence (P11308 1-479): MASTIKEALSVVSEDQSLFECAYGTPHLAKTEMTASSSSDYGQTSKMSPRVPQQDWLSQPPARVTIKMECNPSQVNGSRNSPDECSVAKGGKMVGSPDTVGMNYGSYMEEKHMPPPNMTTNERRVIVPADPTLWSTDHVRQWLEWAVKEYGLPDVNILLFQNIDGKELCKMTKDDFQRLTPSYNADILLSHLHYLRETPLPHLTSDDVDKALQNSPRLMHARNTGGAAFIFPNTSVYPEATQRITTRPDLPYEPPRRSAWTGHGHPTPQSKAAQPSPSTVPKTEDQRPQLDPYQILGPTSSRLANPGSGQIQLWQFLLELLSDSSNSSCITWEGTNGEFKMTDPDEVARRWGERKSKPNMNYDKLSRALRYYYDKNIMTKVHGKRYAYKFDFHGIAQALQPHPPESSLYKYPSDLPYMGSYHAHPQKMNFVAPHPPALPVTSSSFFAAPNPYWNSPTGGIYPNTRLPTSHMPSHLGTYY
As to the kind of experiment: Surface plasmon resonance, ERG. It is filed as binding. The note with it: SPR.

For the next series, the target named is STAT3 (Homo sapiens, UniProt P40763). As to the kind of experiment: Surface plasmon resonance, STAT3. The format is binding.
The next series has as its target T2, ALDH1 (Homo sapiens, UniProt P00352).
T2 sequence (P00352 1-501): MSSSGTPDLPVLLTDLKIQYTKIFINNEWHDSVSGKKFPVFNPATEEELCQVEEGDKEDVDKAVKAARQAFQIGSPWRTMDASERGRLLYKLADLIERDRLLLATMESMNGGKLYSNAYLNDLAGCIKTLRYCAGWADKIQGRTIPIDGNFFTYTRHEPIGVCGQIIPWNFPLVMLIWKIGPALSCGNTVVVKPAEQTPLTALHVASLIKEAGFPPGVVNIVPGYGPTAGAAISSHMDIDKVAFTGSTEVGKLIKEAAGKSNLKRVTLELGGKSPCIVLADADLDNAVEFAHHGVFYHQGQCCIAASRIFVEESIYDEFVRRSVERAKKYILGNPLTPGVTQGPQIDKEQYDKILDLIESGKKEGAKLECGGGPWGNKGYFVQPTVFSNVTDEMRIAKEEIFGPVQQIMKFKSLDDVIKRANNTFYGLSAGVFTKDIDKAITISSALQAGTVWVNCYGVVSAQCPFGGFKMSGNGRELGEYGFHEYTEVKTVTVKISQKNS
As to the kind of experiment: Surface plasmon resonance, ALDH1. The format is binding.

In another series the test system is DU145 vector. Nature of the series: Cell proliferation on DU145 vector control cells. It is filed as cell-based. Conditions: Homo sapiens, DU-145, read-out: IC50, DU145 vector.
The subject of series [1] is VCaP cells. As to the kind of experiment: Cell-cycle determination by flow cytometry. It is filed as cell-based, human. The note with it: 5, 10, or 20 μmol/L, 24 hours.
The subject of series [2] is VCaP cells. Nature of the series: Cell necrosis and apoptosis, PI/Hoechst 33342 flow cytometry. The format is cell-based, human.
In the next series the test system is VCaP xenograft tumors. As to the kind of experiment: VCaP xenograft in male SCID mice. It is filed as in vivo. An outline of the steps:
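Male SCID mice were implanted subcutaneously on the left abdomen with 4 × 10^6 VCaP cells. At about 100 mm3, mice were randomised, six per group. Dosing was 75 mg/kg i.p. once daily or 37.5 mg/kg by gavage twice daily; controls got solvent i.p. Plasma ALT and AST were measured by kit every 7 days. Endpoint was tumour volume >2 cm3. Data are mean ± SD, Dunnett test versus control.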

The target of series [3] is T3, interaction between ERG and PARP1 (Homo sapiens, UniProt P11308).
T3 sequence (P11308 1-479): T1 sequence (P11308 1-479)
It is filed as cell-based. Conditions: 0.5 or 1 μmol/L, 2 hours, DU145-ERG.

The subject of the next series is AIF mRNA. As to the kind of experiment: RT-qPCR for AIF mRNA on VCaP cells. Conditions: 2 or 5 μmol/L, 12 or 24 hours. The format is cell-based, human.
Another series relates to AIF. Nature of the series: AIF Western blot in VCaP cells. It is filed as cell-based, human.
Another series deals with γ-H2A.X. As to the kind of experiment: γ-H2A.X Western blotting in VCaP cells. The format is cell-based, human.
In a further series the test system is cleaved PARP1. As to the kind of experiment: Western blotting for cleaved PARP1 in VCaP cells. The format is cell-based, human.
Where [4] appears, read: NFZ-treated groups, every 7 days.

Bounds are passed on as bounds.

Sequence of STAT3 (P40763 whole entry): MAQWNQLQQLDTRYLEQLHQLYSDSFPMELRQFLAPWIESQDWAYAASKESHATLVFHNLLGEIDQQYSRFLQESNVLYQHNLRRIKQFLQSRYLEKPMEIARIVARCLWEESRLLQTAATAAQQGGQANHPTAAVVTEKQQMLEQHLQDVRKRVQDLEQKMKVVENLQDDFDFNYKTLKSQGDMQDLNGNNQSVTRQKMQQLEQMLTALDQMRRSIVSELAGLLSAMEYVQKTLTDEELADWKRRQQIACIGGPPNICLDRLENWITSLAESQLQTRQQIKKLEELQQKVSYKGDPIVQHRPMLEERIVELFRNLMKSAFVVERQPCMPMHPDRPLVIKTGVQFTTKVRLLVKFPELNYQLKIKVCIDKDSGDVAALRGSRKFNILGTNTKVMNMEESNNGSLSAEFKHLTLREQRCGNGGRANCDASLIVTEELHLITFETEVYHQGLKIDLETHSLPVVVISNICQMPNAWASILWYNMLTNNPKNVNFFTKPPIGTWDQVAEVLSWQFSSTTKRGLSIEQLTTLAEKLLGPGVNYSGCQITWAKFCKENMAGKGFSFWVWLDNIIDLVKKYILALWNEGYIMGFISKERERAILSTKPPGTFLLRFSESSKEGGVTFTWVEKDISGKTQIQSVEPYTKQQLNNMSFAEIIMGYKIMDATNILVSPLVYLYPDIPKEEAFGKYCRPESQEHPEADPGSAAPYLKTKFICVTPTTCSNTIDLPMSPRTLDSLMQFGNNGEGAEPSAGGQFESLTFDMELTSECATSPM

With `O=C(N/N=C/c1ccc([N+](=O)[O-])o1)c1ccc(O)cc1` [NFZ, Nifuroxazide], the IC50 in the series on VCaP stood at 2.65 ± 0.08 µM; in the series on PC3, 3.62 ± 0.51 µM; with LNCaP, 13.4 ± 2.66 µM; in the series with DU145, 5.12 ± 0.63 µM; with WPMY it was 4.53 ± 0.12 µM; in the series with DU145 vector, 7.68 ± 0.211 µM. Besides, the “Binding pattern with ERG” value on ERG is “fast binding and fast dissociation”. Also, the results for the Kd at STAT3 and on ALDH1 were 22.8 µM and 22.2 µM, respectively. Moreover, on STAT3 (SPR), the “Binding pattern with STAT3” value is on record as “fast binding/fast dissociation”. In addition, the “Binding pattern with ALDH1” value on ALDH1 (SPR) was “fast binding/fast dissociation”. The “Proportion of cells in the G1–G0 phase” value with VCaP cells [1] was “increased with the increasing NFZ concentrations”. The “Dead cells along the PI axis (Q1 and Q2)” value with VCaP cells [2] (5, 10, or 20 μmol/L, VCaP) is on record as “significantly higher than that in the DMSO group”. Moreover, the “Plasma ALT” value in the series on VCaP xenograft tumors (setting [4]) is “fluctuated within a normal range”. Besides, in the series with VCaP xenograft tumors (setting [4]), the “Plasma AST” value is “fluctuated within a normal range”. The “Weight loss of mice” value with VCaP xenograft tumors (NFZ-treated versus vehicle) is reported as “significantly less than that of mice treated with vehicle”. For the same compound, the Toxicity by observation entry in the series on VCaP xenograft tumors (gavage or i.p.) is reported as “did not show obvious toxicity”. Moreover, the “Amount of PARP1 bound to ERG” value in series [3] is recorded as “reduced the amount of PARP1 bound to ERG”. In addition, in the series on AIF mRNA, the “AIF mRNA expression” value is reported as “increased the expression of AIF”. In addition, the AIF protein entry in the series with AIF (2 or 5 μmol/L, within 30 minutes, VCaP) is recorded as “rapidly released AIF”. In the series with γ-H2A.X (2 or 5 μmol/L, different times, VCaP), the γ-H2A.X expression result was “increased”. Also, the PARP1 cleavage entry with cleaved PARP1 (2 or 5 μmol/L, VCaP) was “increased PARP1 cleavage”. Further, the “Reduction of NFZ inhibition on DU145-ERG by addition of olaparib” value in the series on DU145-ERG (10 μmol/L OLP) is given as “at least 10 fold”. In addition, the “Difference in IC50 between DU145-ERG and DU145 vector” value in the series with DU145-ERG (p < 0.0001) is recorded as “at least sevenfold”.
Consider `CCN(CC)C(=S)SSC(=S)N(CC)CC` [Disulfiram], for which the IC50 was over 30 µM with VCaP; 27 ± 2 µM with PC3; 33 ± 3.11 µM in the series with LNCaP; 22.6 ± 2.93 µM in the series with DU145; 23.3 ± 0.49 µM in the series with WPMY.
Consider `CC1CS(=O)(=O)CCN1/N=C/c1ccc([N+](=O)[O-])o1` (stereo not shown) [Nifurtimox], for which the IC50 with VCaP, in the series on PC3, in the series with LNCaP, in the series on DU145 and with WPMY was over 30 µM throughout.
For the compound `CSCC1CN(/N=C/c2ccc([N+](=O)[O-])o2)C(=O)O1` (stereo not shown) [Nifuratel], the concentration for half-maximal inhibition (IC50) was 13.9 ± 1.12 µM in the series on VCaP; 3.87 ± 0.35 µM in the series on PC3; over 30 µM in the series on LNCaP; 27.7 ± 1.11 µM in the series with DU145; 26.6 ± 0.13 µM in the series with WPMY.
In the same order, the values of `O=C(N/N=C/c1ccc([N+](=O)[O-])o1)c1cc([N+](=O)[O-])cc([N+](=O)[O-])c1O` [Nifursol] are over 30 µM, over 30 µM, over 30 µM, over 30 µM and over 30 µM.
On to `CC(=O)c1cc2c(o1)C(=O)c1ccccc1C2=O` [Napabucasin], for which the IC50 with VCaP was 0.23 ± 0.05 µM; with PC3, 0.29 ± 0.07 µM; in the series with LNCaP it was 0.23 ± 0.08 µM; in the series on DU145, 0.16 ± 0.05 µM; in the series with WPMY it was 0.25 ± 0.01 µM.
In the case of `O=C(c1cc(Cc2n[nH]c(=O)c3ccccc23)ccc1F)N1CCN(C(=O)C2CC2)CC1` [Olaparib, olaparib], the “Effect of olaparib on NFZ-mediated growth inhibition” value with VCaP (5 μmol/L NFZ with 20 μmol/L olaparib) was “completely abrogated the inhibitory effects of NFZ”; in the series on VCaP (5 μmol/L NFZ with 0.5, 1.0, or 20 μmol/L OLP), “blocked NFZ-mediated growth inhibition”. Further, the “Effect of olaparib on NFZ-induced necrotic cells (Q1 and Q2)” value with VCaP cells [2] (olaparib and NFZ combination group versus NFZ) was “reduced the number of necrotic cells”. Also, the “Effect of olaparib on NFZ-induced AIF release” value in the series with AIF (10 μmol/L olaparib with NFZ) was “reduced”. Besides, the “Effect of olaparib on NFZ-induced γ-H2A.X” value with γ-H2A.X (10 μmol/L OLP with NFZ) is listed as “counteracted this effect of NFZ”. The “Effect of olaparib on NFZ-induced PARP1 cleavage” value in the series on cleaved PARP1 (10 μmol/L OLP with NFZ) is “not altered”.
